Screens as filed in PubChem.
Ins promoter up: MIN6 insulin promoter up-regulation | MIN6 insulin promoter-GFP reporter, high-content imaging; stronger effect = higher value | z-score at 5 µM | hit rate 0.3% among 190,000;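 active = z-score above 3 at 5 µM with at least 500 cells counted in the well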
ABCG2 inh: inhibitors of human ABCG2 transporter, ABCB1 counter-screen; Q9UNQ0; IgMXP3 cells, JC-1 efflux, flow cytometry; inhibition, % at 6.6 µM; hit rate 0.1% among 190,000;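 active = inhibition above 80%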;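 note: 0% = DMSO and 100% = nicardipine control wells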
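test system = two drug-resistant human cell lines, ABCG2 and ABCB1 | amount = 3 million cells/mL final, two lines in 1:1 ratio | reagent = JC-1 transporter substrate | doses = one concentration, 6.6 µM final | incubation = 10 min at 25 °C | signal = flow cytometric JC-1 green MFI at 530 nm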
GRK2 aptamer HTS: blocks RNA aptamer binding to human GRK2; P25098; bead flow cytometry, FAM-aptamer displacement from GRK2; inhibition of aptamer binding, % at 10 µM; hit rate 0.59% among 330,000; AID 488847;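 active = inhibition of aptamer binding above 40%, roughly 3 SD of noise, on plates passing a quality check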;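 note: median bead fluorescence of bound FAM aptamer so fluorescent compounds give negative values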
ABCB1 inh: blocks JC-1 efflux by human ABCB1 transporter. P08183. CCRF-Adr cells, flow cytometry. inhibition, % at 6.6 µM. hit rate 0.067% among 190,000. AID 1326; in the data active = inhibition above about 40%;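 note: 0% = vehicle and 100% = reference inhibitor; higher value means more JC-1 retained so stronger ABCB1 efflux block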
Target sequence (P08183 whole entry, looked up): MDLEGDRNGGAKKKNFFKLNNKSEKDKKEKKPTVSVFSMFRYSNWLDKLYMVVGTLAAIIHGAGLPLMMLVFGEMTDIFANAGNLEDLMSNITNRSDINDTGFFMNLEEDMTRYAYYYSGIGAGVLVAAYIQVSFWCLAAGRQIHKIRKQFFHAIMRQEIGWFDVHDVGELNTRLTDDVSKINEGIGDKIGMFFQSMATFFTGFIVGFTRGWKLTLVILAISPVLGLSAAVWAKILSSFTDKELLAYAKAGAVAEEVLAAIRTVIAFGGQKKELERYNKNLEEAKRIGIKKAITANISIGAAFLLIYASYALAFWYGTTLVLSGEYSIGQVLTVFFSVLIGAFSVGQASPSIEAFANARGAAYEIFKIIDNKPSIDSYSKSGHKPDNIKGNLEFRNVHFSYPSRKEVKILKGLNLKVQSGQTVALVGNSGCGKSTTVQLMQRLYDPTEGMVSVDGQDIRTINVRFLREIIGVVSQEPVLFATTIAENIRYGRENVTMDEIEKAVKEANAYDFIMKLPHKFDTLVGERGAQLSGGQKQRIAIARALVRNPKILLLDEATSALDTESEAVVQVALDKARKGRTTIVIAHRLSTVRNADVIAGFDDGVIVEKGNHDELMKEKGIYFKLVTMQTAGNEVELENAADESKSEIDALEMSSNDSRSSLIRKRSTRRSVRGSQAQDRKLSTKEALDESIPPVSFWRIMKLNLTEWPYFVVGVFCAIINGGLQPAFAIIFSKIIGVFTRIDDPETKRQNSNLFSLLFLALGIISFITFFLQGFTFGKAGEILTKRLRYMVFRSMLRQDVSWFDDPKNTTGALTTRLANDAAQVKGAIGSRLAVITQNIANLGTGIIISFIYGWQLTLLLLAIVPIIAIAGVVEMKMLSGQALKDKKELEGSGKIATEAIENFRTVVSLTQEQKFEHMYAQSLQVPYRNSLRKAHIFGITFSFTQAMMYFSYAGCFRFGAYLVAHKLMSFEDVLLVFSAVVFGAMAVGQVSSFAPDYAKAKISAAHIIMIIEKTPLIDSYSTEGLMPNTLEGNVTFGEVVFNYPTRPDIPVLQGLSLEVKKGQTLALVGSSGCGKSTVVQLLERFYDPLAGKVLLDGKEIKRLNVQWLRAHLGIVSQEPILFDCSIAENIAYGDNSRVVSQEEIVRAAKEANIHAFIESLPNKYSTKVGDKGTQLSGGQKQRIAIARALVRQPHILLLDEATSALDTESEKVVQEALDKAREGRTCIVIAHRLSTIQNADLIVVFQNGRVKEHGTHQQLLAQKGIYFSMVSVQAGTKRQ
Tn6 DDE FP: DD(E)-Tn6 binding inhibition, primary FP screen | hit rate 0.21% among 370,000 | inhibition, % at 8.3 µM | Fibrin DD(E) TRITC-Tn6 fluorescence polarization displacement | P02675;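 active = inhibition above a per-campaign cutoff: mean of compounds within control limits plus 3 SD, cut at about 15% in these data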;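 note: 0% = median of all compound wells on the plate and 100% = blocking peptide control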
DDE Tn7 FP inh: inhibitors of Tn7 peptide binding to human fibrin DD(E); hit rate 0.13% among 370,000; P02675; FP displacement of FITC-Tn7 peptide from fibrin DD(E); 0% = median of compound wells per plate; inhibition, % at 8.3 µM;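 active = inhibition above the mean of compounds falling within the control limits plus 3 SD of them, cut at about 14% in these data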;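 note: 0% = plate median of compound wells and 100% = 10 µM Aha-Tn7 peptide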
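Assay system: Human clot-derived fibrin DD(E) complex | Buffer or medium: Tris/NaCl/CaCl2 buffer, pH 7.8 | Repeats: One replicate per compound | Benchmarks: Aha-Tn7 high control | Measure: % inhibition scaled between sample-field median and high-control FP | Schedule: 10 min plus 3 h, room temperature | Signal: Fluorescence polarization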
* hit, by the source's call; . = not tested or not shown; + = active, no number. A selection: hits, their analogues and other compounds. The true share with any hit is near 0.99%.

SMILES	Ins promoter up	ABCG2 inh	GRK2 aptamer HTS	ABCB1 inh	Tn6 DDE FP	DDE Tn7 FP inh
N#Cc1nc(N2CCOCC2)nc(N2CCOCC2)n1	3.26*	1.1	0.0	0.4	4.6	7.8
Cn1nc(C(C)(C)C)cc1C(=O)N1CCCCC1c1cc(C(=O)Nc2ccc(F)c(Cl)c2)no1 (centres undefined)	.	.	.	.	2.7	0.6
COC(=O)c1ccc2nc(-c3ccc(OC)c(OC)c3)c(Cc3ccccc3C(F)(F)F)n2c1	.	.	.	.	1.5	-3.9
CN(c1ccc(NC(=O)Cc2c[nH]c3ccccc23)cc1)c1ccccn1	.	.	.	.	3.3	-0.6
CN(C)S(=O)(=O)Oc1cccc(C(=O)Nc2ccc([N+](=O)[O-])cc2)c1	3.38*	7.9	0.0	0.8	1.9	-7.0
CC(C)CSc1ncccc1-c1nc2ccccc2[nH]1	.	.	.	.	0.4	0.4
CCN(CC)C(=O)[C@H]1C[C@H](CC(=O)NC(C)(C)C)C(=O)N2CCc3c([nH]c4cc(-c5ccco5)ccc34)[C@]12C	.	.	44.0*	.	4.3	-8.6
O=C(CNS(=O)(=O)c1ccc2ccccc2c1)OCc1csc(-c2ccccc2)n1	0.43	2.0	100.0*	-0.5	0.5	2.9
CCOc1cccc(CNc2ccc(O)cc2)c1OCc1ccc(Cl)cc1Cl	-0.28	30.4	2.0	1.4	27.9*	0.2
Cc1cc(/C=C2\SC(=S)NC2=O)c(C)n1C1CC1	3.04*	-0.8	1.0	-0.2	6.8	8.1
O=C(CCl)N1c2ccccc2Oc2ccc3ccccc3c21	.	.	.	.	38.7*	16.1*
CC(C)N1CCC2(CC1)C(C#N)=C(N)NC(S)=C2C#N	0.43	-9.8	58.0*	-1.0	.	.
Cc1csc(SCC(=O)NCc2ccc3c(c2)OCO3)n1	-0.07	.	0.0	.	5.7	2.4
COc1cc(C=c2c3ccccc3n3c2cc(-c2ccccc2)[n+]3C)cc(OC)c1OC	.	.	.	.	17.2*	3.2
O=C(/C=C/c1ccco1)NC(=S)Nc1ccccc1N1CCOCC1	-0.97	2.4	0.0	0.9	-0.6	0.9
COc1cccc2c1C(=O)c1c(O)c3c(c(O)c1C2=O)C[C@@](O)(C(=O)CO)C[C@@H]3OC1CC(N)C(O)C(C)O1 (some centres undefined)	.	.	.	.	+	12.8
O=C(OCC(=O)N1CCN(C(=O)c2ccco2)CC1)c1ccccc1OCc1ccccc1	11.8*	2.7	2.0	0.8	5.6	4.7
CC(=O)N1CCN(C2=NC(=O)N(c3ccc(Br)cc3)C(=O)C2)CC1	.	.	.	.	-0.8	4.8
Cc1c(C2Nc3ccccc3NC3=C2C(=O)CC(C)(C)C3)cnn1C (centres undefined)	0.32	0.0	2.0	0.0	2.2	15.4*
CCOC(=O)CNC(=O)c1cn(C)c(=O)c2cc(OC)c(OC)cc12	3.18*	0.1	0.0	-0.1	-1.7	-1.4
C=CCn1c(SCC(=O)OC(C)C)nnc1-c1ccc(C)cc1	.	.	.	.	1.3	-4.0
C[C@]12c3[nH]c4ccccc4c3CCN1C(=O)C(CC(=O)NCCc1ccccn1)C[C@@H]2C(=O)N1CCOCC1 (some centres undefined)	.	.	81.0*	.	8.5	-6.7
O=C(c1cccc(C(F)(F)F)c1)N1CC[C@H]2[C@H](CCCN2Cc2ccc(F)cc2)C1	.	.	.	.	2.8	4.2
CC(=O)NC(Cc1ccccc1)P(=O)(O)O (centres undefined)	.	.	.	.	7.4	-8.8
Cc1c(NC(=O)C2CCCN(S(=O)(=O)c3c(C(C)C)cc(C(C)C)cc3C(C)C)C2)c(=O)n(-c2ccccc2)n1C (centres undefined)	.	.	.	.	1.2	0.4
SMILES	Ins promoter up	ABCG2 inh	GRK2 aptamer HTS	ABCB1 inh	Tn6 DDE FP	DDE Tn7 FP inh
O=C(Nc1ccc2nc(-c3ccco3)c(-c3ccco3)nc2c1)N1CCCCCC1	-0.07	-1.8	52.0*	-0.8	.	.
Cc1cc(NC(=O)Cc2c(C)[nH]c3ccccc23)ccc1Oc1cccnc1	.	.	.	.	-2.2	2.1
Cn1cccc1C(=O)N1CCN(S(=O)(=O)c2ccc(F)cc2)CC1	.	.	.	.	2.1	-7.5
CC(C)(C)[C@H]1COC(=O)[C@H](NC(=O)OCC2c3ccccc3-c3ccccc32)C/C=C\C[C@@H](CC(=O)N[C@H](CO)Cc2ccccc2)C(=O)N1	.	.	97.0*	.	0.6	-2.2
C[C@]12c3[nH]c4cc(-c5ccco5)ccc4c3CCN1C(=O)[C@@H](CC(=O)NCCCn1ccnc1)C[C@@H]2C(=O)N1CCCCC1	.	.	52.0*	.	2.2	2.3
O=C1S/C(=C\c2ccc(N3CCOCC3)o2)C(=O)N1Cc1c(F)cccc1Cl	.	132.2*	0.0	7.8	4.4	0.2
O=C(c1cc([N+](=O)[O-])ccc1N1CCCC1)N1CCCC1	3.06*	0.6	5.0	0.1	-1.9	3.7
CCOC(=O)C1=CCN(S(=O)(=O)c2ccccc2C)C1c1ccc(Cl)cc1 (centres undefined)	.	.	.	.	-5.4	0.5
COc1ccc(/C=C/S(=O)(=O)NCCc2ccccc2)c(CNC(=O)OC(C)(C)C)c1	.	.	.	.	3.0	4.9
COC(=O)[C@]12C=CCN1[C@H](c1ccc(OC)c(OC)c1)c1c(c3ccccc3n1S(=O)(=O)c1ccc(C)cc1)C2	.	.	.	.	-1.6	-4.2
CCOC(=O)c1ccc(S(=O)(=O)NNC(=O)COc2ccc(C)cc2)cc1	0.65	-0.2	92.0*	-0.1	-2.8	10.5
CC(C)(C)c1ccc(CC(=O)N2CCC2(C)C(=O)Nc2cnc3ccccc3c2)cc1 (centres undefined)	.	.	.	.	-1.9	4.3
Oc1ccc(C[C@H]2CNC(=S)N2CC2CCCN2C[C@H](Cc2ccc(O)cc2)N2C[C@H](Cc3ccc(O)cc3)N(CC3CCCCC3)C2=S)cc1 (some centres undefined)	.	.	.	.	25.9*	5.8
O=C(/C=C/c1ccco1)NC(=S)Nc1ccccc1N1CCCC1	3.08*	0.2	0.0	-0.2	-3.0	-1.5
CCCC(=O)c1c(C)c2ccccc2n1C	3.01*	1.9	4.0	-0.1	0.5	-3.2
CN(C)c1ccc(C(=O)c2ccccc2)cc1	.	20.6	0.0	1.0	2.4	-5.2
CN(C)S(=O)(=O)n1cnc(-c2ccccc2)c1-c1ccccc1	-0.64	-1.8	2.0	-0.2	3.5	-1.1
CCOc1ccc(-c2c(C#N)c(N)nc3sc(C(=O)c4ccccc4)c(N)c23)cc1	9.11*	.	2.0	.	-2.7	8.1
